The list is not random: actives were taken first. Their share in the collection is about 2.7%.
FGF22 binding – binders of recombinant human FGF22 by thermal shift; SYPRO orange fluorescence; percent of sucrose octasulfate shift, DMSO zero; activity (Tm shift, normalised), % at 9.99 µM; Q9HCT0; AID 651658; hit rate 1.5% among 340,000;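 active means mean Tm shift, scaled 0 neutral to 100 positive control, at about 1.3% or above, every replicate too, limit read from the data; inconclusive means no clear call, values can overlap the other calls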
Target sequence (Q9HCT0 whole entry, looked up): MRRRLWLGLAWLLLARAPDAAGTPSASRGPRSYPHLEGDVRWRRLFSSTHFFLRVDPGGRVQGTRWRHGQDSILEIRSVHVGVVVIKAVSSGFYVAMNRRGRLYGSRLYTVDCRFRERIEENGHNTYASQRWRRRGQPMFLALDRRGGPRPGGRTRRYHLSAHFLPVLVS
HIV Env fusion – inhibitors of HIV Env-mediated cell fusion | AID 651610 | inhibition, % at 12.3 µM | hit rate 1.1% among 360,000 | HeLa-JRFL Env/CEM21 cell fusion, luciferase;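 active means mean replicate inhibition score of at least 50 and every replicate individually at or above 50; inconclusive means only one of the two criteria met; inactive means mean below 50 and not all replicates reaching 50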
CFTR F508del cor – correctors of CFTR F508del function in bronchial epithelial cells; CFBE cells, YFP halide quenching; stimulated with forskolin plus potentiator P3; % fluorescence drop versus neutral controls; activity (quench increase), % at 7.58 µM; hit rate 0.36% among 350,000; AID 720511;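 active means mean added fluorescence quench of at least 8% versus neutral control, with both replicates also reaching 8%; inconclusive means only one of the mean or replicate conditions met; inactive means mean below 8% and not both replicates reaching 8%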;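 further: cells transiently co-express mutant CFTR-F508del with the halide-sensitive YFP; corrector assay measuring rescue of mutant channel to the surface after 24 h compound exposure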
S100A4 inh HTS – inhibitors of human S100A4 binding to myosin IIA peptide; P26447; S100A4/TAMRA-MyoIIA peptide fluorescence polarization; inhibition, % at 10.7 µM; hit rate 0.14% among 360,000; AID 652163;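 active means mean inhibition of at least 70% across replicates, with every replicate also reaching that level; inconclusive means mean inhibition reaches 70% but some replicates fall short; inactive means mean inhibition below 70%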
Target sequence (P26447 whole entry, looked up): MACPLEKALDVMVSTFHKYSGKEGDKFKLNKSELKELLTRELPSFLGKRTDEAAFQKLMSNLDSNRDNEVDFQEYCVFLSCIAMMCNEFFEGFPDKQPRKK
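incubation = readout 5 min after mixing, signal stable up to 60 min | system = S100A4 monomer protein | buffer or medium = HEPES pH 7.2 with CaCl2, KCl, NaCl, DTT, Triton | benchmarks = neutral control DMSO, positive control TFP | also added = fluorescent myosin IIA peptide, 5 nM | compound dosing = one concentration per compound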
E-selectin induc – induces E-selectin expression in human endothelial cells | hit rate 0.37% among 260,000 | HUVEC E-selectin immunofluorescence imaging; normalized: neutral wells 0, TNF-alpha wells 100 | P16581 | activation, % at 7.58 µM;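 active means mean E-selectin-positive cell signal at least 10% of the positive control, reached in at least 60% of replicates, without over 20% cell loss; inconclusive means no rule given, readout overlaps actives, possibly toxicity-flagged; inactive means the rest, including those meeting only one limit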
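Assay system: HUVEC primary endothelial cells. Input: 3,000 HUVEC seeded per well. Doses: one compound dose added by pin transfer. Read-out basis: % PE-positive cells. Benchmarks: TNF-alpha high, DMSO low. Detection: immunofluorescence imaging. Buffer or medium: EGM-2, gelatin.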
Numbers stand for hits; n = inactive; u = inconclusive; x = no result given; [ ] = dose if it differs, or a comment.

SMILES	FGF22 binding	HIV Env fusion	CFTR F508del cor	S100A4 inh HTS	E-selectin induc
C[C@@H]1CN([C@H](C)CO)C(=O)c2cc(-c3cccnc3)cnc2O[C@H]1CN(C)C(=O)C1CCCCC1	x	n	n	x	n
C[C@H](CO)N1C[C@H](C)[C@@H](CN(C)C(=O)C2CCOCC2)Oc2cc(C3=CCCCC3)ccc2S1(=O)=O	n	n	n	n	n
CC[C@@]1(C(=O)OC)N[C@H](CN(C)C(=O)COc2ccccc2)[C@@H]2C(=O)N(Cc3ccccc3)C(=O)[C@@H]21	n	69	n	n	n
C/C=C/c1ccc([C@@H]2[C@H](CO)N[C@H]2CN(C(=O)c2ccccc2F)C(C)C)cc1	x	x	n	x	n
CCCC(=O)N1CCC2(CC1)CN(C(=O)C1CCOCC1)[C@@H](CO)c1[nH]c3cc(OC)ccc3c12	x	x	n	x	n
C[C@H](CO)N1C[C@H](C)[C@H](CN(C)C(=O)c2ccccc2)OCCCC[C@H](C)Oc2ccc(NC(=O)Nc3ccc4c(c3)OCO4)cc2C1=O	n	60.9[16.7 µM]	n	n	n
COc1ccc(S(=O)(=O)NCC2CCCN(Cc3cccc(C(C)=O)c3)C2)cc1 (stereo not given)	n	n	n	87	x
CCCNC(=O)C[C@H]1C[C@@H]2c3cc(NC(=O)C4CCC4)ccc3O[C@@H]2[C@H](CO)O1	x	x	n	n	n
C[C@H]1CN([C@@H](C)CO)C(=O)c2cc(NC(=O)CCC(F)(F)F)ccc2O[C@@H]1CN(C)S(=O)(=O)c1cn(C)cn1	n	x	n	97.9	n
COc1ccc(N=Nc2c(N)nn(C)c2N)cc1	44	x	n	n	n
COc1ccc2nc(Cl)c(C#N)cc2c1	n	n	n	n	x
COc1ccccc1-c1nnc(SCC(=O)NCc2c(C)c(Cl)cc(C(C)C)c2O)o1	n	86	x	n	x
COc1ccccc1-c1ccc2c(c1)C(C)(Cc1ccccc1C#N)C(=O)N2 (stereo not given)	n	63.1	n	n	n
CCCCNc1c([N+](=O)[O-])c(=O)n(C)c2ccccc12	n	n	n	n	48
CSc1nnc(NC(=O)c2nc(S(=O)(=O)Cc3cccc(C)c3)ncc2Cl)s1	n	89	n	n	x
O=S(=O)(N[C@H]1CC[C@H](CCn2cc(-c3ccccn3)nn2)O[C@H]1CO)c1cccc(Cl)c1	n	n	n	n	n
Cc1cc2oc(C(=O)NCCc3ccc(S(N)(=O)=O)cc3)c(C)c2cc1C	n	n	12	n	n
O=CNc1ccc2c(c1)Cc1cc([N+](=O)[O-])ccc1-2	n	75	n	n	n
Nc1[nH]c(C(=O)c2ccc(Br)cc2)c(-c2ccccc2Br)c1C(=O)NCCc1c[nH]c2ccccc12	43.6	n	n	n	n
Cc1cc2cc(CNS(=O)(=O)c3ccc4ccccc4c3)ccc2n1C	n	n	n	n	x
O=C(C1=C[C@H](c2csc3ccccc23)C[C@H](OCCCCO)O1)N1CCCCCCC1	n	n	n	n	x
CCC(C)(C)NC(=O)/C=C/c1ccccc1[N+](=O)[O-]	n	n	n	n	n
CCCS(=O)(=O)N1CCN(S(=O)(=O)c2ccccc2[N+](=O)[O-])CC1	43.2	n	n	n	x
CC=Cc1ccc2n(c1=O)C[C@@H]1[C@@H](CO)[C@H](C(=O)NCC)[C@H]2N1Cc1ccccc1 (mixture of isomers)	n	x	n	n	n
OC[C@H]1O[C@@H](n2cnc3c(NCc4ccco4)ncnc32)[C@H](O)[C@@H]1O	n	n	n	n	n
SMILES	FGF22 binding	HIV Env fusion	CFTR F508del cor	S100A4 inh HTS	E-selectin induc
CC(C)C#Cc1cnc2c(c1)C(=O)N([C@H](C)CO)C[C@@H](C)[C@@H](CN(C)C(=O)Nc1ccccc1)O2	n	n	n	n	n
C/C=C/c1ccc2c(c1)O[C@H](CN(C)C(=O)CC)[C@@H](C)CN([C@H](C)CO)S2(=O)=O	n	n	n	n	74
CC(C)c1ccc(S(=O)(=O)N2CCN(C(=O)c3ccco3)CC2)cc1	44	n	n	n	n
Cn1cnc(S(=O)(=O)N2[C@@H]3CNC[C@H]2C3c2ccc(-c3ccccc3F)cc2)c1 (stereo not given in full)	x	x	n	n	n
C#CCNc1cc(-c2ccccc2)nc2ncnn12	43.8	n	n	n	x
CCCc1cn(CC[C@@H]2CC[C@H](NC(=O)C3CCCC3)[C@H](CO)O2)nn1	n	n	n	116.1	n
C[C@@H]1CN([C@H](C)CO)C(=O)c2cccc(NC(=O)c3ccc(-c4nccs4)cc3)c2O[C@H]1CN(C)C(=O)Nc1cccc2ccccc12	n	n	n	n	x
O=C(Nc1ccccn1)c1ccc(CN(c2ccccc2)S(=O)(=O)c2ccccc2)cc1	n	n	n	n	x
O=C(NCc1cccnc1)Nc1cccc(Cl)c1Cl	n	n	n	n	x
COc1ccc(NS(=O)(=O)c2cc(NC(=O)c3cc(=O)c4ccccc4o3)ccc2OC)cc1	43.4	n	n	n	n
Cc1cc(C)c(S(=O)(=O)NCCn2c(C)cc3ccccc32)c(C)c1	n	n	n	n	100.7
Cc1noc(C)c1NC(=O)N(C)C[C@H]1OCCCC[C@@H](C)Oc2ccc(NS(=O)(=O)c3ccc(F)cc3)cc2C(=O)N([C@H](C)CO)C[C@@H]1C	n	59.9[16.7 µM]	n	n	n
Cc1ccc(S(=O)(=O)Oc2ccccc2-c2ccccc2)cc1	43	60	n	n	n
[N-]=[N+]=NCc1ccccc1C[C@]1(C(=O)N2CCOCC2)COC(c2ccc(OCCCO)cc2)=N1	n	n	n	n	x
COCCNC(=O)C(C)Oc1ccccc1 (stereo not given)	43	n	n	n	n
CCCC(=O)Nc1ccc2c(c1)OC[C@H](C)N(C(=O)CN(C)C)C[C@@H](C)[C@H](OC)CN(C)C2=O	n	57.7[16.7 µM]	n	n	n
COc1ccc(OC(C)C(=O)Nc2cccc([N+](=O)[O-])c2)cc1 (stereo not given)	x	n	x	x	x
O=c1cnnc(Nc2ccc(Nc3ccccc3)cc2)[nH]1	n	n	n	n	x
COc1ccccc1-c1ccc2c(c1)C(C)(Cc1ccc(Cl)c(Cl)c1)C(=O)N2 (stereo not given)	n	99.8	n	n	n
O=C(Nc1cccc(F)c1)N[C@H]1CC[C@H](CCNS(=O)(=O)c2cccc(Cl)c2)O[C@@H]1CO	n	u	n	n	n
Cc1ccccc1NC(=O)CCC(=O)N/N=C/c1cccnc1	n	n	n	n	n
CC(C)(C)C(=O)Nc1ccc(S(=O)(=O)NC2=NCCCCC2)cc1	n	n	15	n	n
CN(C)CC(=O)Nc1ccc2c(c1)[C@@H]1C[C@H](CC(=O)NCCN3CCCCC3)O[C@@H](CO)[C@@H]1O2	n	n	n	n	n
CCCCNC(=O)CN1C(=O)NC(CCc2ccccc2)C1=O (stereo not given)	43	n	n	n	n
COc1cccc(-c2ccc([C@H]3[C@@H](CO)N(C(=O)c4ccccn4)[C@H]3C#N)cc2)c1	n	n	15	n	n
C[C@H](CO)N1C[C@H](C)[C@H](CN(C)CC2CCCCC2)Oc2ccc(NC(=O)C3CCCCC3)cc2CC1=O	n	n	n	n	n
CN1C(=O)c2cc(NC(=O)c3cccc(Cl)c3)ccc2OC[C@@H]2O[C@H](CC(=O)NC3CCCCC3)CC[C@@H]21	n	57[16.7 µM]	n	x	n
COc1cc(/C=C2\C(=N)N3N=C(S(C)(=O)=O)SC3=NC2=O)cc(OC)c1OCCOc1cccc(C)c1	2.0	n	n	n	x
CC(=O)Nc1ccc(S(=O)(=O)N2CCC(C(=O)NCc3ccco3)CC2)cc1	n	n	n	n	x

Screens from PubChem BioAssay.
